# According to ChEMBL document CHEMBL1153722, “Design, synthesis, and characterization of peptide-based rab geranylgeranyl transferase inhibitors” (J Med Chem, 2009):
# Peptide text beside a SMILES is read from it. * marks the point of attachment. Undecanoyl = CCCCCCCCCCC(=O)*
# Species on record: Rattus norvegicus
# Assay: Inhibition of rat recombinant Rab geranylgeranyltransferase at 100 uM in presence of canine Rab7 and rat REP1 NBD-FPP based continuous fluorimetric assay
# In short: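 Continuous fluorometric assay in 96/384-well format: 3 μM Rab7, 3 μM REP1, 9 μM NBD-FPP and 400 nM RabGGTase, with or without inhibitor. […] IC50 was calculated from three independent measurements.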
row,Compound,inhibition
1,C[C@H](NC(=O)[C@@H](NC(=O)c1ccc(-c2ccccc2)cc1)[C@@H](C)O)C(=O)N[C@@H](CCC(N)=O)C(=O)Nc1nccs1,108%
2,CCCCCCCCCCCCCC(=O)OC[C@H](NC(=O)CNC(=O)[C@H](COC(=O)CCCCCCCCCCCCC)NC(=O)c1coc(-c2ccccc2)n1)C(=O)O,106%
3,CCCCCCCCCCC(=O)N[C@@H](Cc1c[nH]cn1)C(=O)N[C@@H](Cc1c[nH]cn1)C(=O)N[C@@H](CO)C(=O)NCCCCN,75%
4,C=CCCCCCCCCCOC(=O)[C@H](CO)NC(=O)CNC(=O)[C@H](CO)NC(=O)/C=C/c1ccc(F)cc1,57%
5,CC(C)CCNC(=O)[C@H](Cc1ccccc1)NC(=O)[C@H](Cc1ccccc1)NC(=O)[C@H](CC(C)C)NC(=O)/C=C/c1ccccc1,92%
6,C=CCCCCCCCCCOC(=O)[C@H](CO)NC(=O)[C@H](Cc1ccccc1)NC(=O)[C@H](CO)NC(=O)/C=C/c1ccc(F)cc1,87%
7,CC(C)[C@H](NC(=O)[C@@H](Cc1ccccc1)NC(=O)c1ccc(-c2ccccc2)cc1)C(=O)N[C@H](C)C(=O)N1CCC[C@H]1C(N)=O,71%
8,O=C(CCc1ccc(F)cc1)N[C@@H](Cc1ccc(O)cc1)C(=O)NCC(=O)N[C@@H](Cc1ccc(O)cc1)C(=O)NCc1ccccc1,127%
9,CCCCCCCCCCCCCCCCNC(=O)[C@H](Cc1ccc(O)cc1)NC(=O)CNC(=O)[C@H](Cc1ccc(O)cc1)NC(=O)c1ccc(F)cc1,89%
10,CCCCCCCCCCCOc1ccc(C(=O)N[C@@H](Cc2c[nH]cn2)C(=O)N[C@@H](Cc2ccc(O)cc2)C(=O)N[C@@H](Cc2ccccc2)C(=O)N2CCOCC2)cc1,87%
11,CON(C)C(=O)[C@H](Cc1ccc(O)cc1)NC(=O)CNC(=O)[C@H](Cc1ccc(O)cc1)NC(=O)CCc1ccc(F)cc1,80%
12,C=CCCCCCCCCCOC(=O)[C@H](CCC(N)=O)NC(=O)[C@H](Cc1ccccc1)NC(=O)[C@H](CO)NC(=O)CCc1ccccc1,120%
13,CC[C@H](C)[C@H](NC(=O)c1ccc(-c2ccccc2)cc1)C(=O)N[C@@H](C(=O)N[C@@H](CCC(N)=O)C(=O)OCCc1scnc1C)C(C)C,86%
14,C[C@@H](O)[C@H](NC(=O)C(Br)C(Br)c1ccccc1)C(=O)N[C@@H](Cc1ccccc1)C(=O)N[C@@H](CCC(N)=O)C(=O)Nc1cccc(Br)n1 (some centres undefined),113%
15,C[C@@H](O)[C@H](NC(=O)C(Br)C(Br)c1ccccc1)C(=O)N[C@@H](Cc1ccccc1)C(=O)N[C@@H](CCC(N)=O)C(=O)OCCCl (some centres undefined),64%
16,CCCCCCCCCCC(=O)N[C@@H](Cc1c[nH]cn1)C(=O)N[C@@H](Cc1c[nH]cn1)C(=O)N[C@@H](Cc1ccc(O)cc1)C(=O)NCc1ccccn1,80%
17,C[C@@H](O)[C@H](NC(=O)/C=C/c1ccccc1)C(=O)N[C@@H](Cc1ccccc1)C(=O)N[C@@H](CCC(N)=O)C(=O)O,83%
18,CC(C)C[C@H](NC(=O)[C@H](COC(C)(C)C)NC(=O)[C@H](Cc1ccccc1)NC(=O)CCc1ccccc1)C(=O)OCCCl,109%
19,O=C(CNC(=O)[C@H](Cc1ccccc1)NC(=O)c1coc(-c2ccccc2)n1)N[C@@H](CO)C(=O)Nc1cncs1,116%
20,CCC(C)OC(=O)[C@H](CCC(N)=O)NC(=O)[C@H](Cc1ccccc1)NC(=O)[C@@H](NC(=O)/C=C/c1ccccc1)[C@@H](C)O (some centres undefined),87%
21,O=C(/C=C/c1ccc(F)cc1)N[C@@H](CO)C(=O)N[C@@H](Cc1ccccc1)C(=O)N[C@@H](CO)C(=O)O,99%
22,CC[C@H](C)[C@H](NC(=O)/C=C/c1ccc(F)cc1)C(=O)N[C@@H](C)C(=O)N[C@@H](CCC(N)=O)C(=O)OC,83%

row,Compound,inhibition
1,C[C@@H](NC(=O)CCc1ccccc1)C(=O)N[C@@H](Cc1ccccc1)C(=O)N[C@@H](CCC(N)=O)C(N)=O,95%
2,COc1ccc(C[C@@H](C(=O)N(C)[C@@H](Cc2ccccc2)C(=O)N2CCC(C(N)=O)CC2)N(C)C(=O)[C@@H](Cc2ccc(O)cc2)NC(=O)OCc2ccc([N+](=O)[O-])cc2)cc1,75%
3,CCCCCCCCCCC(=O)N[C@@H](Cc1ccc(O)cc1)C(=O)N[C@@H](Cc1c[nH]cn1)C(=O)N[C@@H](Cc1c[nH]cn1)C(N)=O (Undecanoyl-Tyr-His-His-NH2),79%
4,O=C(CCNC(=O)[C@H](Cc1c[nH]cn1)NC(=O)OCc1ccccc1)N[C@@H](Cc1ccc(O)cc1)C(=O)O,90%
5,O=C(CNC(=O)[C@H](Cc1ccc(O)cc1)NC(=O)c1ccc(F)cc1)N[C@@H](Cc1ccc(O)cc1)C(=O)N1CCOCC1,108%
6,CCCCCCCCCCCOc1ccc(C(=O)N[C@@H](Cc2ccc(O)cc2)C(=O)N[C@@H](Cc2ccc(O)cc2)C(=O)N[C@@H](Cc2ccc(O)cc2)C(=O)OC)cc1,102%
7,O=C(N[C@@H](Cc1ccc(O)cc1)C(=O)N[C@@H](Cc1ccc(O)cc1)C(=O)N[C@@H](Cc1ccc(O)cc1)C(=O)OCCCn1ccnc1)c1ccc(F)cc1F,96%
8,CCCCCCCCCCC(=O)N[C@@H](Cc1c[nH]cn1)C(=O)N[C@@H](Cc1ccccc1)C(=O)N[C@@H](Cc1ccc(O)cc1)C(=O)NCC(O)CO (some centres undefined),53%
9,Nc1ccccc1NC(=O)[C@H](Cc1ccc(O)cc1)NC(=O)CCNC(=O)[C@H](Cc1c[nH]cn1)NC(=O)OCc1ccccc1,80%
10,CC#CCOC(=O)[C@H](Cc1ccccc1)NC(=O)[C@H](CC(C)C)NC(=O)[C@@H]1CCCN1C(=O)/C=C/c1ccccc1,107%
11,CC(C)(C)Oc1ccc(C[C@H](NC(=O)c2coc(-c3ccccc3)n2)C(=O)NCC(=O)N[C@@H](Cc2cn(C(c3ccccc3)(c3ccccc3)c3ccccc3)cn2)C(=O)O)cc1,94%
12,O=C(N[C@@H](Cc1c[nH]cn1)C(=O)N[C@@H](Cc1ccc(O)cc1)C(=O)N[C@@H](Cc1ccccc1)C(=O)O)OCc1ccccc1OCc1ccccc1,15%
13,C[C@@H](NC(=O)CCc1ccccc1)C(=O)N[C@@H](Cc1ccccc1)C(=O)N[C@@H](CCC(=O)O)C(=O)Nc1cccc(Br)n1,100%
14,CC(C)C[C@H](NC(=O)[C@H](COC(C)(C)C)NC(=O)[C@H](Cc1ccccc1)NC(=O)c1ccc(-c2ccccc2)cc1)C(=O)O,81%
15,Cc1nc(C)c(C(=O)OC[C@H](NC(=O)[C@H](Cc2ccccc2)NC(=O)[C@H](CO)NC(=O)c2coc(-c3ccccc3)n2)C(=O)O)o1,84%
16,O=C(CCNC(=O)[C@H](Cc1c[nH]cn1)NC(=O)OCc1ccccc1)N[C@@H](Cc1ccc(O)cc1)C(=O)NCCCn1ccnc1,88%
17,O=C(N[C@@H](Cc1cnc[nH]1)C(=O)N[C@@H](Cc1ccccc1)C(=O)N[C@@H](Cc1ccc(O)cc1)C(=O)O)OCc1ccc([N+](=O)[O-])cc1,61%
18,CCCCCCCCCCCCCC(=O)OC[C@H](NC(=O)[C@@H](NC(=O)[C@H](CCCCNC(=O)c1coc(-c2ccccc2)n1)NC(=O)c1coc(-c2ccccc2)n1)[C@H](C)O)C(=O)O,54%
19,CCCCCCCCCCCOc1ccc(C(=O)N[C@@H](Cc2c[nH]cn2)C(=O)N[C@@H](Cc2c[nH]cn2)C(=O)N[C@@H](Cc2c[nH]cn2)C(=O)OCCN)cc1,101%
20,CCCCCCCCCCC(=O)N[C@@H](Cc1ccc(O)cc1)C(=O)N[C@@H](Cc1cnc[nH]1)C(=O)N[C@@H](Cc1ccc(O)cc1)C(=O)NCCCn1ccnc1,32%
21,COC(=O)[C@H](CO)NC(=O)[C@H](Cc1ccccc1)NC(=O)[C@H](CO)NC(=O)C(Br)C(Br)c1ccc(F)cc1 (some centres undefined),80%
22,O=C(CCc1ccc(F)cc1)N[C@@H](Cc1ccc(O)cc1)C(=O)NCC(=O)N[C@@H](Cc1ccc(O)cc1)C(=O)NC1CCCCC1,88%
